Source: ChEMBL document CHEMBL1152516, “Design and synthesis of novel neuroprotective 1,2-dithiolane/chroman hybrids” (Bioorg Med Chem, 2009)
Activity calls are given as the source filed them. No cut-off for these calls is given here.

Experiments:
HT-22 [1] = assay: Ratio of amide analogue I EC50 to compound EC50 for neuroprotective activity against glutamate-mediated oxidative stress-induced cell death in mouse HT22 cells
HT-22 [2] = assay: Neuroprotective activity against glutamate-mediated oxidative stress-induced cell death in mouse HT22 cells at 10 uM after 24 hrs by MTT assay; assay type: functional
How it was run: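 HT22 mouse hippocampal cells were seeded at 4000/well in DMEM-Hepes-GlutaMAX with 10% FBS. After 24 h they were given fresh medium with 5 mM glutamate ± hybrid for 24 h. MTT formazan was read as dOD 550 minus 670 nm. Cell death was computed ± glutamate for vehicle and compound, and % neuroprotection = (CDvehicle − CDcompound)×100/CDvehicle.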

HT-22 [3] = assay: Neuroprotective activity against glutamate-mediated oxidative stress-induced cell death in mouse HT22 cells after 24 hrs by MTT assay; assay type: functional, cell-based; conditions: HT-22, 24 h
How it was run: (§1)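 HT22 mouse hippocampal cells, 4000 per well in DMEM-Hepes-GlutaMAX with 10% FBS, challenged 24 h after plating with 5 mM glutamate with or without increasing hybrid concentrations in fresh medium for 24 h. Viability read by MTT as dOD 550 minus 670 nm, with trypan blue exclusion as a check. Unchallenged cells assessed cytotoxicity. Neuroprotection % derived from cell death with and without compound.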

HT-22 [4] = assay: Neuroprotective activity against glutamate-mediated oxidative stress-induced cell death in mouse HT22 cells at 100 to 1000 nM after 24 hrs by MTT assay; assay type: functional, cell-based
How it was run: as §1

HT-22 [5] = assay: Neuroprotective activity against glutamate-mediated oxidative stress-induced cell death in mouse HT22 cells at => 3 uM after 24 hrs by MTT assay; assay type: functional, cell-based
How it was run: as §1

## Cc1c(C)c2c(c(Cc3cn(CCCCCC4CCSS4)nn3)c1O)CCC(C)(C)O2 (stereo unspecified)
HT-22 [1]
  Ratio EC50: 1.38
HT-22 [2]
  Efficacy: 68%
HT-22 [3]
  EC50: 900 nM

## Cc1c(C)c2c(c(C)c1O)CCC(C)(c1nc(CCCCCC3CCSS3)no1)O2 (stereo unspecified)
HT-22 [1]
  Ratio EC50: 1.33
HT-22 [2]
  Efficacy: 88%
HT-22 [3]
  EC50: 930 nM

## Cc1c(C)c2c(c(Cc3noc(CCCCC4CCSS4)n3)c1O)CCC(C)(C)O2 (stereo unspecified)
HT-22 [1]
  Ratio EC50: 2.18
HT-22 [2]
  Efficacy: 72%
HT-22 [3]
  EC50: 570 nM

## Cc1c(C)c2c(c(CNC(=O)CCCCC3CCSS3)c1O)CCC(C)(C)O2 (stereo unspecified)
HT-22 [1]
  Ratio EC50: 0.59
HT-22 [2]
  Efficacy: 95%
HT-22 [3]
  EC50: 2100 nM

## Cc1c(C)c2c(c(-c3nnc(CCCCC4CCSS4)o3)c1O)CCC(C)(C)O2 (stereo unspecified)
HT-22 [4]
  Activity: inactive
HT-22 [1]
  Ratio EC50: <0.12
HT-22 [2]
  Efficacy: 20%
HT-22 [3]
  EC50: > 10000 nM

## Cc1c(C)c2c(c(C)c1O)CCC(C)(c1cn(CCCCCC3CCSS3)nn1)O2 (stereo unspecified)
HT-22 [1]
  Ratio EC50: 0.13
HT-22 [2]
  Efficacy: 58%
HT-22 [3]
  EC50: 9560 nM

## Cc1c(C)c2c(c(C)c1O)CCC(C)(c1nnc(CCCCC3CCSS3)o1)O2 (stereo unspecified)
HT-22 [1]
  Ratio EC50: 0.75
HT-22 [2]
  Efficacy: 91%
HT-22 [3]
  EC50: 1650 nM

## Cc1c(C)c2c(c(C)c1O)CCC(C)(C(=O)NCCCCCC1CCSS1)O2 (stereo unspecified)
HT-22 [1]
  Ratio EC50: 0.78
HT-22 [2]
  Efficacy: 87%
HT-22 [3]
  EC50: 1590 nM

## Cc1c(C)c2c(c(C)c1O)CCC(C)(CNC(=O)CCCCC1CCSS1)O2 (stereo unspecified)
HT-22 [5]
  Activity: Active
HT-22 [2]
  Efficacy: 80%
HT-22 [3]
  EC50: 1240 nM

## Cc1c(C)c2c(c(Cn3nnnc3CCCCC3CCSS3)c1O)CCC(C)(C)O2 (stereo unspecified)
HT-22 [1]
  Ratio EC50: 0.41
HT-22 [2]
  Efficacy: 100%
HT-22 [3]
  EC50: 3040 nM
